# Source: ChEMBL document CHEMBL2417474, “Synthesis, antiproliferative and anti-inflammatory activities of some novel 6-aryl-2-(p-(methanesulfonyl)phenyl)-4,5-dihydropyridazi-3(2H)-ones” (Eur J Med Chem, 2013)
# What was measured:
# [1] = test system: Rattus norvegicus; experiment: Antiinflammatory activity in Wistar rat assessed as inhibition of carrageenan-induced paw edema at 0.05 mmol/kg, po administered 30 mins prior challenge measured after 5 hrs; format: functional
# How it was run: (§1)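 Wistar rats of either sex, 150–175 g, fasted 16 h, 6 per group. Dosed orally at 0.05 mmol/kg, suspended in 1% CMC in water (10 ml/kg). 30 min later, 0.1 ml of 1% carrageenan in saline injected subplantar into the left hind paw. Paw volume read by plethysmometer at 0, 3 and 5 h. % inhibition = (1 − Vt/Vc) × 100 against the vehicle group.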
# [2] = test system: Rattus norvegicus; experiment: Antiinflammatory activity in Wistar rat assessed as inhibition of carrageenan-induced paw edema at 0.05 mmol/kg, po administered 30 mins prior challenge measured after 3 hrs; format: functional; how it was run: as §1
# [3] = test system: HL-60(TB); experiment: Growth inhibition of human HL-60(TB) cells assessed as cell growth at 10 uM after 48 hrs by sulforhodamine B assay; format: functional; conditions: HL-60, 48 h, read-out: Activity
# [4] = test system: Rattus norvegicus; experiment: Ulcerogenic activity in Wistar albino rat at 0.15 mmol/kg, po measured after 6 hrs; format: toxicity, organism-based; conditions: in vivo
# How it was run: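 Acute gastric ulcer test in Wistar rats (160–220 g) fasted 24 h, randomized into groups of six. Compound (0.15 mmol/kg) suspended in 1% w/v CMC in distilled water (10 ml/kg vehicle) was given orally, with vehicle and etoricoxib groups alongside. Animals were sacrificed under deep ether anesthesia 6 h after dosing.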
# [5] = test system: UO-31; experiment: Growth inhibition of human UO31 cells assessed as cell growth at 10 uM after 48 hrs by sulforhodamine B assay; format: functional; conditions: UO-31, 48 h, read-out: Activity
# How it was run: (§2)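 Single-dose NCI screen. Tumor lines were cultured in medium with 5% fetal calf serum and 2 mM L-glutamine, preincubated 24 h, then given compound in DMSO. After 48 h continuous exposure, cell growth was estimated by sulforhodamine B protein assay.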
# [6] = test system: NCI-H522; experiment: Growth inhibition of human NCI-H522 cells assessed as cell growth at 10 uM after 48 hrs by sulforhodamine B assay; format: functional; conditions: NCI-H522, 48 h, read-out: Activity
# [7] = Growth inhibition of human NCI-ADR-RES cells assessed as cell growth at 10 uM after 48 hrs by sulforhodamine B assay; format: functional; conditions: read-out: Activity
# [8] = test system: NCI-H23; experiment: Growth inhibition of human NCI-H23 cells assessed as cell growth at 10 uM after 48 hrs by sulforhodamine B assay; format: functional; conditions: NCI-H23, 48 h, read-out: Activity
# [9] = test system: K562; experiment: Growth inhibition of human K562 cells assessed as cell growth at 10 uM after 48 hrs by sulforhodamine B assay; format: functional; conditions: K562, 48 h, read-out: Activity
# [10] = test system: MOLT-4; experiment: Growth inhibition of human MOLT4 cells assessed as cell growth at 10 uM after 48 hrs by sulforhodamine B assay; format: functional; conditions: MOLT-4, 48 h, read-out: Activity
# [11] = test system: MDA-MB-435; experiment: Growth inhibition of human MDA-MB-435 cells assessed as cell growth at 10 uM after 48 hrs by sulforhodamine B assay; format: functional; conditions: MDA-MB-435, 48 h, read-out: Activity
# [12] = test system: SR; experiment: Growth inhibition of human SR cells assessed as cell growth at 10 uM after 48 hrs by sulforhodamine B assay; format: functional; conditions: read-out: Activity; how it was run: as §2
# [13] = Growth inhibition of human Hs 578T cells assessed as cell growth at 10 uM after 48 hrs by sulforhodamine B assay; format: functional; conditions: read-out: Activity
# [14] = test system: RPMI-8226; experiment: Growth inhibition of human RPMI8226 cells assessed as cell growth at 10 uM after 48 hrs by sulforhodamine B assay; format: functional; conditions: RPMI-8226, 48 h, read-out: Activity
# [15] = test system: OVCAR-3; experiment: Growth inhibition of human OVCAR3 cells assessed as cell growth at 10 uM after 48 hrs by sulforhodamine B assay; format: functional; conditions: OVCAR-3, 48 h, read-out: Activity
# [16] = Growth inhibition of human EKVX cells assessed as cell growth at 10 uM after 48 hrs by sulforhodamine B assay; format: functional; conditions: read-out: Activity
# [17] = test system: T47D; experiment: Growth inhibition of human T47D cells assessed as cell growth at 10 uM after 48 hrs by sulforhodamine B assay; format: functional; conditions: read-out: Activity; how it was run: as §2
# [18] = test system: CAKI-1; experiment: Growth inhibition of human CAKI-1 cells assessed as cell growth at 10 uM after 48 hrs by sulforhodamine B assay; format: functional; conditions: CAKI-1, 48 h, read-out: Activity
# [19] = test system: SF-295; experiment: Growth inhibition of human SF295 cells assessed as cell growth at 10 uM after 48 hrs by sulforhodamine B assay; format: functional; conditions: SF-295, 48 h, read-out: Activity
# [20] = test system: MDA-MB-468; experiment: Growth inhibition of human MDA-MB-468 cells assessed as cell growth at 10 uM after 48 hrs by sulforhodamine B assay; format: functional; conditions: MDA-MB-468, 48 h, read-out: Activity
# [21] = test system: SK-MEL-5; experiment: Growth inhibition of human SK-MEL-5 cells assessed as cell growth at 10 uM after 48 hrs by sulforhodamine B assay; format: functional; conditions: SK-MEL-5, 48 h, read-out: Activity
SMILES,inhibition in vivo at 50 µmol/kg [1],inhibition in vivo at 50 µmol/kg [2],other results
CS(=O)(=O)c1ccc(N2N=C(c3ccc(Cl)c(Cl)c3)CCC2=O)cc1,34.2%,26.6%,–
CS(=O)(=O)c1ccc(N2N=C(c3ccc(O)c(Cl)c3)CCC2=O)cc1,55.2%,43.3%,growth at 10 µM [3]: 66.7%
Cc1ccc(O)c(C2=NN(c3ccc(S(C)(=O)=O)cc3)C(=O)CC2)c1,86.8%,66.6%,Activity [4]: Non-toxic; growth at 10 µM [5]: 70%
Cc1cc(C2=NN(c3ccc(S(C)(=O)=O)cc3)C(=O)CC2)ccc1O,60.5%,26.6%,–
CS(=O)(=O)c1ccc(N2N=C(c3ccccc3)CCC2=O)cc1,47.3%,26.6%,–
CS(=O)(=O)c1ccc(N2N=C(c3ccc(Cl)cc3)CCC2=O)cc1,36.8%,26.6%,growth at 10 µM [6]: 25.4%; growth at 10 µM [7]: 58.3%; growth at 10 µM [8]: 65.3%
CS(=O)(=O)c1ccc(N2N=C(c3ccc(Br)cc3)CCC2=O)cc1,31.5%,10%,–
CS(=O)(=O)c1ccc(N2N=C(c3ccc(F)cc3)CCC2=O)cc1,73.6%,60%,growth at 10 µM [9]: 41.8%; growth at 10 µM [10]: 44.7%
COc1ccc(C2=NN(c3ccc(S(C)(=O)=O)cc3)C(=O)CC2)cc1,68.4%,46.7%,growth at 10 µM [11]: 7.92%; growth at 10 µM [5]: 62.1%; growth at 10 µM [12]: 64%
CC(C)(C)c1ccc(C2=NN(c3ccc(S(C)(=O)=O)cc3)C(=O)CC2)cc1,68.4%,50%,growth at 10 µM [13]: 70.7%; growth at 10 µM [14]: 69.6%
CS(=O)(=O)c1ccc(N2N=C(c3ccc(-c4ccccc4)cc3)CCC2=O)cc1,21%,6.6%,growth at 10 µM [13]: 64.6%; growth at 10 µM [15]: 42.1%; growth at 10 µM [16]: 29.6%
CS(=O)(=O)c1ccc(N2N=C(c3ccc(Oc4ccccc4)cc3)CCC2=O)cc1,65.7%,50%,growth at 10 µM [9]: 39.7%; growth at 10 µM [17]: 44.4%; growth at 10 µM [18]: 49.8%; growth at 10 µM [5]: 48.8%; growth at 10 µM [19]: 28.8%; growth at 10 µM [20]: 41.6%; growth at 10 µM [16]: 20.1%; growth at 10 µM [21]: 35.1%
COc1ccc(C2=NN(c3ccc(S(C)(=O)=O)cc3)C(=O)CC2)cc1OC,82.4%,66.6%,Activity [4]: Non-toxic
Cc1ccc(-c2ncc(Cl)cc2-c2ccc(S(C)(=O)=O)cc2)cn1 [ETORICOXIB],86.8%,83.3%,–
